According to ChEMBL document CHEMBL1133135, “Grignard-mediated synthesis and preliminary biological evaluation of novel 3-substituted farnesyl diphosphate analogues” (Bioorg Med Chem Lett, 2000):

The molecules below were run against Protein farnesyltransferase (Homo sapiens, UniProt P49354+P49356) (assay: Inhibitory activity against recombinant mammalian protein Farnesyltransferase expressed in baculovirus).
Outline: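 Recombinant mammalian FTase, baculovirus-expressed and purified, assayed continuously by fluorescence with dansyl-GCVLS-OH as peptide cosubstrate and the FPP analogue as isoprenoid. IC50 is taken from the decrease in activity with rising analogue concentration. Analogue concentrations were verified by phosphate analysis.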

IC50 [nM] | SMILES
35 | CC(C)=CCC/C(C)=C/CC/C(=C/COP(=O)(O)OP(=O)(O)O)C(C)C
10100 | CC(C)=CCC/C(C)=C/CC/C(=C/COP(=O)(O)OP(=O)(O)O)c1ccc(F)cc1
453 | CCC/C(=C\COP(=O)(O)OP(=O)(O)O)CC/C=C(\C)CCC=C(C)C
18 | C=C(C)/C(=C\COP(=O)(O)OP(=O)(O)O)CC/C=C(\C)CCC=C(C)C
290 | CC(C)=CCC/C(C)=C/CC/C(=C/COP(=O)(O)OP(=O)(O)O)CC(C)C
102 | CCC(C)/C(=C\COP(=O)(O)OP(=O)(O)O)CC/C=C(\C)CCC=C(C)C (stereo not drawn)
6600 | CC(C)=CCC/C(C)=C/CC/C(=C/COP(=O)(O)OP(=O)(O)O)CC(C)(C)C
119 | C=CC/C(=C\COP(=O)(O)OP(=O)(O)O)CC/C=C(\C)CCC=C(C)C
